Among the data in ChEMBL document CHEMBL4229344 (Eur J Med Chem, 2018) are Activity and inhibition values, retold here.

Molecules are shown by their SMILES. Calls of active or inactive are those of the source. The rule behind the calls is not given here.

The target of assay [1] is Mitogen-activated protein kinase kinase kinase 2 (Homo sapiens) (UniProt Q9Y2U5). As to the kind of experiment: Binding affinity to wild-type human partial length MAP3K2 (S315 to H619 residues) expressed in mammalian expression system assessed as residual binding level at 1 uM by Kinomescan method relative to control.
Mitogen-activated protein kinase kinase kinase 2 (Homo sapiens), sequence (Q9Y2U5 whole entry, the tested form may be a part): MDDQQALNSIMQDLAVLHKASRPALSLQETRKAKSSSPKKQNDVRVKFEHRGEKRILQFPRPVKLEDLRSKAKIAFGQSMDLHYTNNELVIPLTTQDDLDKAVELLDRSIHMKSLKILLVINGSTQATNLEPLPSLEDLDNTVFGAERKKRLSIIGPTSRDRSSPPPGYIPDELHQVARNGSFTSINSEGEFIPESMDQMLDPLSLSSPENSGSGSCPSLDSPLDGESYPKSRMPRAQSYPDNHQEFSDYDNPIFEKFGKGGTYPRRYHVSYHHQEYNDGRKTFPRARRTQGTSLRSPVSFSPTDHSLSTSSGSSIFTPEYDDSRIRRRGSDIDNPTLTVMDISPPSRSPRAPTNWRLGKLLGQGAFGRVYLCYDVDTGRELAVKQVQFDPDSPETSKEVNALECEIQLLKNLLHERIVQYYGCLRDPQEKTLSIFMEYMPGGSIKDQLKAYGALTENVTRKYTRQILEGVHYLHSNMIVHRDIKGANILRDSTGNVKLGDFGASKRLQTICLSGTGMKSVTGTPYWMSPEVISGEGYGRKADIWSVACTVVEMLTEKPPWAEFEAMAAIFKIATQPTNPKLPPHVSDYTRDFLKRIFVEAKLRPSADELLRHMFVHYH
Assay [2] addresses Death-associated protein kinase 1 (Homo sapiens) (UniProt P53355). The assay can be described thus: Binding affinity to wild-type human partial length DAPK1 (M1 to F296 residues) expressed in bacterial expression system assessed as residual binding level at 1 uM by Kinomescan method relative to control.
In assay [3] the target is Platelet-derived growth factor receptor alpha (Homo sapiens, UniProt P16234). The assay can be described thus: Inhibition of PDGF-induced PDGFRalpha autophosphorylation at Y849 residue in human NCI-H1703 cells after 2 hrs in presence of PDGF-AA by Western blot analysis. Format: cell-based. (Immunoblotting shows a protein as a band on a membrane.)
Platelet-derived growth factor receptor alpha, sequence (P16234 whole entry, the tested form may be a part): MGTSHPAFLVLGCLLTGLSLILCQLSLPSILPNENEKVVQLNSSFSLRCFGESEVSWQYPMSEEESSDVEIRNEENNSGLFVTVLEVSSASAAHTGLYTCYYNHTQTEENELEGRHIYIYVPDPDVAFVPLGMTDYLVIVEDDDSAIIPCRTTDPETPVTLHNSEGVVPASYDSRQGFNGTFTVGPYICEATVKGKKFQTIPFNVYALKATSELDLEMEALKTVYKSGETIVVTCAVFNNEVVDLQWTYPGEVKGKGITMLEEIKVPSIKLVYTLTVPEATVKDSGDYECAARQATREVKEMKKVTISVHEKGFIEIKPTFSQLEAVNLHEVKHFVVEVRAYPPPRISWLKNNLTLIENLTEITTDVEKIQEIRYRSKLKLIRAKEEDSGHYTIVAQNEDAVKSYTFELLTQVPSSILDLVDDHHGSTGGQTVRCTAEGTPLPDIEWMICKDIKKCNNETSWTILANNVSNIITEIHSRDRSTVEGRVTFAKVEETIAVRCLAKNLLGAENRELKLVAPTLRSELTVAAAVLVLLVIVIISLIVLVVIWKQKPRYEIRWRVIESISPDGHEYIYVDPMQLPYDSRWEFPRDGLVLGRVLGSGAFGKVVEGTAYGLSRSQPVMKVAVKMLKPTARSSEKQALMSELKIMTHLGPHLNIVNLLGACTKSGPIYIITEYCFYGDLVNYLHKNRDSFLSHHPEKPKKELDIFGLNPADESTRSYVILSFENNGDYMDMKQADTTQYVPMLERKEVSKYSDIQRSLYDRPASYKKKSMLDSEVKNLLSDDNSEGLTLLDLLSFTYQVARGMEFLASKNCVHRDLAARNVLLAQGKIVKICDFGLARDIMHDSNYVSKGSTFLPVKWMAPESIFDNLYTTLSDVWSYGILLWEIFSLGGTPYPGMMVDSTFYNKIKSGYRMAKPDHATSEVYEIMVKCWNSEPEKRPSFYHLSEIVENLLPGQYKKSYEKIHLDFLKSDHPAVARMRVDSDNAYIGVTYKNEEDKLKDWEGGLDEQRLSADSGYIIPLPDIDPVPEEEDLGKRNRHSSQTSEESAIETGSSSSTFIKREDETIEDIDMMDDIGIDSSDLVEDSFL
In assay [4] the target is Dual specificity mitogen-activated protein kinase kinase 5 (Homo sapiens) (UniProt Q13163). As to the kind of experiment: Binding affinity to wild-type human partial length MEK5 (L98 to P448 residues) expressed in mammalian expression system assessed as residual binding level at 1 uM by Kinomescan method relative to control.
The target of assay [5] is Serine/threonine-protein kinase NLK (Homo sapiens) (UniProt Q9UBE8). As to the kind of experiment: Binding affinity to wild-type human full length NLK (M13 to E527 residues) expressed in bacterial expression system assessed as residual binding level at 1 uM by Kinomescan method relative to control. A digest of the protocol: (§1)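 KINOMEscan competition binding against 468 purified kinases/mutants, test compound at 1 µM; residual binding relative to control.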
Serine/threonine-protein kinase NLK (Homo sapiens), sequence (Q9UBE8 whole entry, the tested form may be a part): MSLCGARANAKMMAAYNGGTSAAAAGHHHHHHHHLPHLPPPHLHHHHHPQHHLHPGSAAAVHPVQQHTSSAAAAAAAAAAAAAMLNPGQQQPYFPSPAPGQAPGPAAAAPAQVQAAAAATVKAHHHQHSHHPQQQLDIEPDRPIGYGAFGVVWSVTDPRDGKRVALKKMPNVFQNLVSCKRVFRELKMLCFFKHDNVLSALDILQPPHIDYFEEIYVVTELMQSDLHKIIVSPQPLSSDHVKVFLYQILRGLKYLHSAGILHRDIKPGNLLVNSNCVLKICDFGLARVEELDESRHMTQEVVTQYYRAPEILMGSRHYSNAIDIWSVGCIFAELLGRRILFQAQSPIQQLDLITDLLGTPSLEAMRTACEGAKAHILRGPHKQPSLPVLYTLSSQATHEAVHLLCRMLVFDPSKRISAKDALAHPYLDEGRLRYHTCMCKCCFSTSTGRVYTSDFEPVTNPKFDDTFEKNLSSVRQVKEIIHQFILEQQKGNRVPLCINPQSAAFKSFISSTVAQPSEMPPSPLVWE

Assay [6] deals with Serine/threonine-protein kinase MARK1 (Homo sapiens) (UniProt Q9P0L2). The assay can be described thus: Binding affinity to wild-type human partial length MARK1 (Q30 to T341 residues) expressed in bacterial expression system assessed as residual binding level at 1 uM by Kinomescan method relative to control.
Assay [7] addresses Calcium/calmodulin-dependent protein kinase kinase 1 (Homo sapiens) (UniProt Q8N5S9). As to the kind of experiment: Binding affinity to wild-type human partial length CAMKK1 (R65 to E414 residues) expressed in bacterial expression system assessed as residual binding level at 1 uM by Kinomescan method relative to control. A digest of the protocol:
(§2)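 Kinome-wide competition binding screen against a panel of 468 purified kinases/mutants, with the test compound at a single concentration of 1 μM. Read-out is the relative binding activity of each kinase in the presence of compound.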

The target of assay [8] is Serine/threonine-protein kinase 24 (Homo sapiens) (UniProt Q9Y6E0). The assay can be described thus: Binding affinity to wild-type human partial length MST3 (A30 to S311 residues) expressed in bacterial expression system assessed as residual binding level at 1 uM by Kinomescan method relative to control.
Serine/threonine-protein kinase 24 (Homo sapiens), sequence (Q9Y6E0 whole entry, looked up, the tested form may be a part): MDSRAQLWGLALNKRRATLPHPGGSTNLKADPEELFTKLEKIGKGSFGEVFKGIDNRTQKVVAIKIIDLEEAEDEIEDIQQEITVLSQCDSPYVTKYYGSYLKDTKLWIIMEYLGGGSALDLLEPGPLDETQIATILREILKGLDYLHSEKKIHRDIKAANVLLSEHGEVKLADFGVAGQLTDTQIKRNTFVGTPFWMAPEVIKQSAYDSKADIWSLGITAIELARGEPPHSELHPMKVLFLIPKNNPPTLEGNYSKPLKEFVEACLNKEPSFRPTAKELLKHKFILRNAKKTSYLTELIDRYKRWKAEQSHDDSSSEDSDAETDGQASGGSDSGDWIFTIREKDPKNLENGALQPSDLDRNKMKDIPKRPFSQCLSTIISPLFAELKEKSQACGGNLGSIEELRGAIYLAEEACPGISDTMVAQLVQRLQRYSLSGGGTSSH
Assay [9] addresses Tyrosine-protein kinase Tec (Homo sapiens) (UniProt P42680). As to the kind of experiment: Binding affinity to wild-type human partial length TEC (L341 to D620 residues) expressed in bacterial expression system assessed as residual binding level at 1 uM by Kinomescan method relative to control.
The target of assay [10] is Fibroblast growth factor receptor 2 (Homo sapiens) (UniProt P21802). As to the kind of experiment: Binding affinity to wild-type human partial length FGFR2 (D457 to E769 residues) expressed in bacterial expression system assessed as residual binding level at 1 uM by Kinomescan method relative to control. A digest of the protocol:
as §2

Assay [11] has as its system Mast/stem cell growth factor receptor Kit (Homo sapiens), P10721 [D816H]. As to the kind of experiment: Binding affinity to human partial length KIT D816H mutant (I571 to D952 residues) expressed in mammalian expression system assessed as residual binding level at 1 uM by Kinomescan method relative to control. Summed up:
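Kinome-wide single-concentration binding screen (KINOMEscan) at 1 μM against a panel of 468 purified kinases and mutants. Read-out is relative binding of each kinase compared with control. Selectivity across the panel was summarised as an S(10) score.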

The target in assay [12] is cGMP-dependent protein kinase 1 (Homo sapiens) (UniProt Q13976). As to the kind of experiment: Binding affinity to wild-type human partial length PRKG1 (L339 to F686 residues) expressed in bacterial expression system assessed as residual binding level at 1 uM by Kinomescan method relative to control.
For assay [13], the target named is Casein kinase I isoform gamma-3 (Homo sapiens) (UniProt Q9Y6M4). The assay can be described thus: Binding affinity to wild-type human full length CSNK1G3 (M1 to K447 residues) expressed in bacterial expression system assessed as residual binding level at 1 uM by Kinomescan method relative to control. Summed up:
as §1

Assay [14] addresses Serine/threonine-protein kinase B-raf (Homo sapiens) (UniProt P15056). As to the kind of experiment: Binding affinity to wild-type human partial length BRAF (S429 to E741 residues) expressed in mammalian expression system assessed as residual binding level at 1 uM by Kinomescan method relative to control. A digest of the protocol: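 Single-concentration KINOMEscan (DiscoverX) binding screen at 1 μM against a panel of 468 purified kinases and mutants. The read-out is binding relative to control.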

The test system of assay [15] is Tyrosine-protein kinase ABL1 (Homo sapiens), P00519 [T315I]. As to the kind of experiment: Binding affinity to human phosphorylated ABL1 T315I mutant (S229 to K512 residues) expressed in mammalian expression system assessed as residual binding level at 1 uM by Kinomescan method relative to control. Summed up:
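Single-concentration (1 μM) competition-binding screen run by KINOMEscan against a panel of 468 purified kinases and mutants. The read-out is the relative binding activity of the test compound to each kinase.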

Assay [16] concerns the target NUAK family SNF1-like kinase 2 (Homo sapiens) (UniProt Q9H093). As to the kind of experiment: Binding affinity to wild-type human partial length SNARK (P22 to A333 residues) expressed in mammalian expression system assessed as residual binding level at 1 uM by Kinomescan method relative to control.
Assay [17] concerns the target Mitogen-activated protein kinase kinase kinase 20 (Homo sapiens) (UniProt Q9NYL2). The assay can be described thus: Binding affinity to wild-type human partial length ZAK (M1 to L331 residues) expressed in bacterial expression system assessed as residual binding level at 1 uM by Kinomescan method relative to control.
Assay [18] concerns the target SNF-related serine/threonine-protein kinase (Homo sapiens) (UniProt Q9NRH2). As to the kind of experiment: Binding affinity to wild-type human partial length SNRK (M1 to E339 residues) expressed in mammalian expression system assessed as residual binding level at 1 uM by Kinomescan method relative to control.
The target in assay [19] is Misshapen-like kinase 1 (Homo sapiens) (UniProt Q8N4C8). As to the kind of experiment: Binding affinity to wild-type human partial length MINK (M1 to K312 residues) expressed in mammalian expression system assessed as residual binding level at 1 uM by Kinomescan method relative to control. A digest of the protocol:
as §2

Assay [20] addresses Tyrosine-protein kinase FRK (Homo sapiens) (UniProt P42685). As to the kind of experiment: Binding affinity to wild-type human partial length FRK (A215 to F503 residues) expressed in bacterial expression system assessed as residual binding level at 1 uM by Kinomescan method relative to control. Summed up:
as §2

Another assay concerns EOL1. As to the kind of experiment: Induction of apoptosis in human EOL-1 cells assessed as cleaved caspase3 expression level at 3 to 100 nM after 24 hrs by Western blot analysis. Format: functional, cell-based. Summed up: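 Cells exposed to compound or DMSO for the stated periods, then lysed and immunoblotted for PARP and caspase-3 cleavage, with β-actin as loading control. NCI-H1703 stimulation used PDGF AA at 100 ng/mL.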

Tyrosine-protein kinase FRK (Homo sapiens), sequence (P42685 whole entry, the tested form may be a part): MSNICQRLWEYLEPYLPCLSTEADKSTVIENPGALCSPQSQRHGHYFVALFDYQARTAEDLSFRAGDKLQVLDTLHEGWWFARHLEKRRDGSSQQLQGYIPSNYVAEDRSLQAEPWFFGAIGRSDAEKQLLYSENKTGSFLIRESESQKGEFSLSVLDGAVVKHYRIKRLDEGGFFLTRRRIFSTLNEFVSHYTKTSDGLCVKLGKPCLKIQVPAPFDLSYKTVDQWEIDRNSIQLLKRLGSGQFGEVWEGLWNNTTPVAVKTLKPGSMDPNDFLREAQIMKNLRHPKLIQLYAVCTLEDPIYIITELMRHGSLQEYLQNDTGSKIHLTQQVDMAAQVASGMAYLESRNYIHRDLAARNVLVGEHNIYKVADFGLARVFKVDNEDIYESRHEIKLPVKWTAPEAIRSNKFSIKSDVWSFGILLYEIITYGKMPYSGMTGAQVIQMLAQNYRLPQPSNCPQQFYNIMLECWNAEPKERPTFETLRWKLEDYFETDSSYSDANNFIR
SNF-related serine/threonine-protein kinase (Homo sapiens), sequence (Q9NRH2 whole entry, the tested form may be a part): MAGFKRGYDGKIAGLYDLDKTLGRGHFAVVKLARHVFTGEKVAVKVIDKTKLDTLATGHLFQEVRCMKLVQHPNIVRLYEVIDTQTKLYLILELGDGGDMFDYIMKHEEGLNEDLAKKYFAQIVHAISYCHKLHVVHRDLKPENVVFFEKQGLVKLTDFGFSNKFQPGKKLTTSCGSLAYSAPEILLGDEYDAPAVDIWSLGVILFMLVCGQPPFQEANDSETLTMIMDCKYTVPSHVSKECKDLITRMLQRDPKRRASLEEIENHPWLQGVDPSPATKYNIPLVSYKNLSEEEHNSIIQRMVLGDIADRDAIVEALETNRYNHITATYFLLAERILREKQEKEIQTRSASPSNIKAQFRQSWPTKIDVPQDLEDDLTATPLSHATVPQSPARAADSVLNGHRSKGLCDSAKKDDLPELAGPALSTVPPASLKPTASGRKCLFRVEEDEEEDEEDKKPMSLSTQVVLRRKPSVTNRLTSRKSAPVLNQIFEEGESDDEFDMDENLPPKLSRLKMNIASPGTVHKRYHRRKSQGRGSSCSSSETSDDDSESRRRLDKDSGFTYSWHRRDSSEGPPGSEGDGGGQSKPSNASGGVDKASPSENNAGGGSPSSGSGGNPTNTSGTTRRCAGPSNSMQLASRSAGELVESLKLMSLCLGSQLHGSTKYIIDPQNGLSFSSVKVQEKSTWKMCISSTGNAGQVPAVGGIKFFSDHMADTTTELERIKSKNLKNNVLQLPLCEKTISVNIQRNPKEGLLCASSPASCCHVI
Serine/threonine-protein kinase B-raf (Homo sapiens), sequence (P15056 whole entry, the tested form may be a part): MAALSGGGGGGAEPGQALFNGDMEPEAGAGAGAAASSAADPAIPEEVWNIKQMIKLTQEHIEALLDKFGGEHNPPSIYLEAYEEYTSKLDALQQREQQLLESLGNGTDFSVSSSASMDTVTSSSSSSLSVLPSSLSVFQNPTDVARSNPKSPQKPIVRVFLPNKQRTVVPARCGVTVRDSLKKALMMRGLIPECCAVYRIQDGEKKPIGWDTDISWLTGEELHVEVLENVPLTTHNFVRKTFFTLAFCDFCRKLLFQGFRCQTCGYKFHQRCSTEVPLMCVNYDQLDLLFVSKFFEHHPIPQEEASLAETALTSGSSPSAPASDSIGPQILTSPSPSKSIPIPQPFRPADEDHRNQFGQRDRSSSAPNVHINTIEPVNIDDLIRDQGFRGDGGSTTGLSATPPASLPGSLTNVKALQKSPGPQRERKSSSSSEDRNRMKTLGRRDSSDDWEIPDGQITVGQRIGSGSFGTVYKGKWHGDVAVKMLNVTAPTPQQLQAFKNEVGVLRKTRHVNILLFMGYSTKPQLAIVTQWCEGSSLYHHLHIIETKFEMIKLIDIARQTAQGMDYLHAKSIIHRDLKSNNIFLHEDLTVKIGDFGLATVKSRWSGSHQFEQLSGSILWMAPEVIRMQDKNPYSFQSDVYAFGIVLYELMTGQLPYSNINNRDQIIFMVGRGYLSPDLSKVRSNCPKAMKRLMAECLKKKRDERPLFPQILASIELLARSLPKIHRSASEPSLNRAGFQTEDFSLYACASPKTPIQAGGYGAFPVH

`Cc1ccc(NC(=O)c2ccc(CN(CCN(C)C)C(=O)c3cccnc3)cc2)cc1Nc1nccc(-c2cccnc2)n1`: the Activity in assay [1] is 100%; in assay [2], 96%; in [4], 100%; in assay [5] it was 82%; in [6], 97%; in assay [7], 92%. For the same compound, the Activity in [8] came out at 100%; in assay [9], 100%; in assay [10], 80%; in assay [11], 100%; in [12], 85%; in [13], 92%. Also, the Activity in assay [14] amounted to 88%; in [15], 100%; in assay [16], 100%; in [17], 100%; in assay [18], 100%; in [19], 75%. The Activity in assay [20] came to 80%. The inhibition entry in assay [3] was “Dose-dependent effect”. Also, the result with EOL1 was Active.
